Bioassay records from PubChem.
Shown are actives, neighbours in structure and some others; about 4.5% of the full set was active somewhere.
OX1R antag-1 = antagonists of human orexin 1 receptor (OX1R). Orexin/Hypocretin receptor type 1 (Homo sapiens), O43613. OX1R-expressing cells, FRET antagonist read-out. inhibition, % at 6.6 µM. actives 1.8% (n = 330,000); in the data active means inhibition mostly above about 38%, no sharp cut-off; inactive means mostly below about 40%;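 further: 0% = agonist challenge alone and 100% = reference antagonist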
TAAR1 ag = human TAAR1 agonists, primary screen, Fluo-8 calcium fluorescence, CHO RD-HGA16 cells; activation, % at 3 µM; Trace amine-associated receptor 1 (Homo sapiens), Q96RJ0; actives 0.99% (n = 360,000); vehicle wells 0%, saturating PEA agonist 100%;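 active means activation above the mean activation of all test compounds in the run plus 3 SD, cut at about 38% in these data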
Target sequence (Q96RJ0 whole entry, looked up): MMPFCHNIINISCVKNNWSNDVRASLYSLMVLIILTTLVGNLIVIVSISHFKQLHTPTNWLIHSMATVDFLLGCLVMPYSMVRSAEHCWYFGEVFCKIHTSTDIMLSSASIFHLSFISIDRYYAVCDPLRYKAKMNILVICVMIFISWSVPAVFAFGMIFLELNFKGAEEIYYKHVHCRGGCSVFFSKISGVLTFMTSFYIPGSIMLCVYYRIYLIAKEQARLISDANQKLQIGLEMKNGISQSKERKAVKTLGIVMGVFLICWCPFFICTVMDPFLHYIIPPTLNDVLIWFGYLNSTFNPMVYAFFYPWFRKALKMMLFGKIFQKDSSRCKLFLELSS
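Signal – calcium-sensitive Fluo-8 signal, excitation 470-495, emission 515-575 nm · System – RD-HGA16 (CHO) cells co-expressing Gα16 and hTAAR1 · Incubation – 17-24 h seeding, 75 min 37 °C dye, 30 min RT · Compound dosing – 3 µM single concentration · Repeats – no replicates (n 1)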
TAAR1 antagonist = human TAAR1 antagonists, primary screen, Fluo-8 calcium fluorescence, CHO RD-HGA16 cells | actives 1.5% (n = 360,000) | antagonist | AID 624466, 2012 | inhibition, % at 3 µM | Trace amine-associated receptor 1 (Homo sapiens), Q96RJ0;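 active means inhibition above a per-plate cutoff, the mean inhibition of test compounds on that plate plus 3 SD, cut at about 49% in these data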;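 further: 0% = DMSO plus EC80 beta-PEA response and 100% = DMSO alone without agonist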
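Material: CHO RD-HGA16 cells bearing hTAAR1; compound dosing: one-point dosing, 3 µM nominal final; schedule: dye loading 75 min at 37 °C, then 30 min room temperature; measured by: calcium fluorescence with Fluo-8; control set: vehicle and agonist controls; replication: n of 1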
CHO parental Ca = ATP-evoked calcium signal inhibitors, parental CHO, primary screen, counter-screen for OX1R antagonist project, cell-based, fluorescence, Fluo-8 calcium dye | inhibition, % at 5.6 µM | actives 0.63% (n = 330,000) | parental CHO-K1, ATP-induced calcium, Fluo-8 fluorescence;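 active means inhibition above that plate's mean sample inhibition plus 3 SD, cut at about 26% in these data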;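 further: 0% = ATP-challenged DMSO wells and 100% = DMSO wells without ATP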
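Test system: parental CHO cells; detection: calcium-sensitive Fluo-8 fluorescence; evaluation: percent inhibition of calcium signal; also added: ATP as calcium-mobilizing challenge; repeats: one well per compound; control set: ATP-challenged DMSO wells low, unchallenged DMSO wells high; compound: single nominal dose of 5.6 µM per compound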
GPR7 antagonist = GPR7 receptor antagonists, primary screen, cell-based, fluorescence, single concentration; GPR7-expressing cells, fluorescence antagonist assay; inhibition, % at 4.4 µM; actives 1.1% (n = 290,000); AID 1861, 2009; in the data active means inhibition above about 16%, passing the limit was not always enough;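 further: cells stimulated with the agonist NPW; 0% = agonist with vehicle and 100% = vehicle without agonist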
Target sequence (P48145 whole entry, looked up): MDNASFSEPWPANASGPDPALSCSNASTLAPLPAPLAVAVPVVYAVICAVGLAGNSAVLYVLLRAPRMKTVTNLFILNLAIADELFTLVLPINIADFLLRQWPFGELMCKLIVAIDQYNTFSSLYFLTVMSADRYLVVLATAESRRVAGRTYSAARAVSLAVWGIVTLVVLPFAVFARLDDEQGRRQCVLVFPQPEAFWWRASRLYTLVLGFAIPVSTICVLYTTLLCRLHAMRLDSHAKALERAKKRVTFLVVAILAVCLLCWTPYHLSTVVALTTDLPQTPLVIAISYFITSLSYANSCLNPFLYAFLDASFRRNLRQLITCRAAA
OX1R antag-2 = OX1R (HCRTR1) antagonists, primary screen, fluorescence, CHO/OX1R cells, Fluo-8 calcium, orexin A. Orexin/Hypocretin receptor type 1 (Homo sapiens), O43613. Fluo-8 calcium fluorescence. inhibition, % at 5 µM. actives 0.43% (n = 330,000);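 active means inhibition above its plate's threshold, mean inhibition of all tested compounds on the plate plus 3 SD, cut at about 37% in these data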;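 further: 0% = orexin A challenge wells and 100% = SB-334867-A antagonist wells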
TAAR1 nonsel count = nonselective antagonists in TAAR1 counter-screen cells, counter-screen for hTAAR1 antagonist project, cell-based, fluorescence, calcium. shares compounds with TAAR1 antagonist. actives 77% (n = 2,400). inhibition, % at 3 µM. counterscreen cell line, antagonist mode; in the data active means inhibition above about 22%;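 further: CHO-Ga16 host cells stimulated with ATP at an EC80 level; 0% = agonist EC80 plus vehicle and 100% = vehicle without agonist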
TAAR1 antag conf = human TAAR1 antagonists, retest of hits, confirmation, cell-based, fluorescence; actives 40% (n = 2,400); inhibition, % at 3 µM; TAAR1-expressing cells, fluorescence antagonist read-out; shares compounds with TAAR1 antagonist; in the data active means inhibition above about 49%;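 further: CHO-Ga16 host cells challenged with agonist PEA near its EC80; 0% = agonist at EC80 plus vehicle and 100% = vehicle with no agonist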
Ga16 ag counter = calcium activation in Ga16-expressing cells, counter-screen for TAAR1 antagonist project, cell-based, fluorescence. shares compounds with TAAR1 antagonist. agonist counterscreen. activation, % at 3 µM. actives 18% (n = 2,400). AID 651953, 2012; in the data active means activation above about 12%;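 further: 0% = vehicle wells and 100% = saturating stimulus response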
TAAR1 ag count = TAAR1 activation by candidate antagonists – cell-based, fluorescence, counter-screen for TAAR1 antagonist project; shares compounds with TAAR1 antagonist; hTAAR1 cell line, agonist mode; activation, % at 3 µM; actives 2% (n = 2,400); AID 651955, 2012; in the data active means activation above about 37%;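 further: CHO cells stably expressing TAAR1 with calcium dye readout; 0% = DMSO vehicle and 100% = full agonist response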
* = called active by the depositor; x = no result given.

SMILES	OX1R antag-1	TAAR1 ag	TAAR1 antagonist	CHO parental Ca	GPR7 antagonist	OX1R antag-2	TAAR1 nonsel count	TAAR1 antag conf	Ga16 ag counter	TAAR1 ag count
Cc1nn(C)c(C)c1CN(C)S(=O)(=O)c1ccc(F)cc1	15	5	4	-1	-13	-12	x	x	x	x
CCC(=O)N(c1nnc(SCC(=O)NN2C(=O)NC3(CCCCC3)C2=O)s1)C1CC1	3	3	-13	-9	x	-14	x	x	x	x
CCN1C=C(Cc2cccs2)C2=C(C1)C(c1cccs1)C(C#N)=C(N)O2 (stereo not drawn)	31	26	53*	-18	-11	-12	20	38	6	9
N=c1c2c(ncn1Cc1ccco1)Oc1c(ccc3ccccc13)C2c1ccccc1 (stereo not drawn)	21	0	58*	-20	-4	-29	14	14	6	35
CC(=O)NC1CC2CCCC(C1)N2C(=O)Nc1c(C)cccc1C (stereo not drawn)	x	2	-15	x	x	x	x	x	x	x
COCCNC(=O)C1(C)CCN(C(=O)c2ccc3sccc3c2)C1 (stereo not drawn)	x	1	-17	x	x	x	x	x	x	x
COc1ccc(Cn2c(N)c(C#N)c3nc4ccccc4nc32)cc1	22	11	10	-11	18	28	x	x	x	x
COc1ccccc1CN(C)C(=O)c1cc(-c2cc(OC)c(OC)c(OC)c2)nc2ccccc12	11	8	61*	-15	-4	-15	35*	54*	5	4
Cc1ccc(C)c(Nc2cc(C(=O)NCc3cccnc3)c3ccccc3n2)c1	25	13	50*	-15	12	-27	22*	44	9	7
CCOC(=O)C1=CN(Cc2cccc(-c3cccnc3)c2)S(=O)(=O)N(C)C1C (stereo not drawn)	10	3	49*	-5	x	-9	21*	25	4	0
CC(C)(C)OC(=O)C[C@@H]1C/C=C\C[C@@H](CC(=O)N[C@H](CO)Cc2ccccc2)C(=O)NC[C@H](c2ccccc2)OC1=O	11	16	53*	-7	x	4	23*	41	6	7
CC(C)(C)N(Cc1ccccc1)C(=O)COC(=O)CSc1ccc([N+](=O)[O-])cc1	23	6	67*	-19	x	-24	31*	27	6	5
COc1ccc(/C=C2\CN(Cc3ccccc3)C/C(=C\c3ccc(OC)c(O)c3)C2=O)cc1O	24	14	71*	-15	3	-6	29*	51*	10	12
Nc1ccc2ccc(O)cc2c1	x	0	6	x	x	x	x	x	x	x
COC(=O)c1ccccc1NC(=O)CSc1nnnn1-c1ccc(C)cc1C	-3	14	50*	0	12	-27	30*	32	4	3
C=CCOc1ccc(C2C(C#N)=C(N)N(N(C)C)C3=C2C(=O)CCC3)cc1 (stereo not drawn)	3	7	-10	-16	3	-26	x	x	x	x
O=C(NCC1CCCO1)C(c1cccnc1)N(C(=O)Cc1cccs1)c1ccccc1 (stereo not drawn)	18	24	54*	-18	-9	-31	21	47	10	10
O=C(CN1CCc2ccccc2C1)Nc1ccc(F)cc1F	5	-2	-31	-15	4	-8	x	x	x	x
CCN(Cc1ccccc1)c1ccc(/C=N/NC(=S)NC(C)C)cc1	13	2	50*	-32	-6	-42	3	11	3	9
c1ccc(-c2cn(-c3ccccc3)c3[n+]2CCS3)cc1	24	3	18	11	-7	-2	x	x	x	x
COc1ccc(OC)c(S(=O)(=O)NCc2nc3nc(C)cc(C)n3n2)c1	-1	1	-24	-3	-13	-2	x	x	x	x
CCO[C@@H]1OC(C(=O)Nc2ccccc2)=C[C@H](c2ccc3c(c2)OCO3)[C@H]1CCCO	15	19	49*	-3	-22	-25	19	25	6	7
O=C(/C=C/c1cn(-c2ccccc2)nc1-c1cccs1)NCCN1CCOCC1	13	21	53*	-22	0	-30	28*	37	9	9
Cc1c(N)ccc(-n2nc3ccccc3n2)c1C	5	0	-29	-3	x	-19	x	x	x	x
COc1ccccc1NC(=O)c1ccc(NC(=O)COC(=O)C(C)C)cc1	-10	2	0	-6	-2	-9	x	x	x	x
SMILES	OX1R antag-1	TAAR1 ag	TAAR1 antagonist	CHO parental Ca	GPR7 antagonist	OX1R antag-2	TAAR1 nonsel count	TAAR1 antag conf	Ga16 ag counter	TAAR1 ag count
Cc1ccc(C(C(=O)NCc2ccccc2)N(Cc2ccco2)C(=O)c2snc(C(N)=O)c2N)o1 (stereo not drawn)	24	14	71*	-27	-7	-37	30*	56*	8	12
O=c1[nH]c(-c2ccccc2)cn1C1CCN(Cc2ccc(-c3nc4ccc(Br)cc4nc3-c3ccccc3)cc2)CC1	x	8	47	x	x	x	x	x	x	x
O=S(=O)(NC1=NCCCCC1)c1ccc(F)cc1	6	3	-13	0	-13	-14	x	x	x	x
CCCCCCCCN1C(=O)[C@@H](CC(=O)NCCC(C)C)C[C@@]2(C(=O)OC)C1=C[C@H](C(C)(C)C)O[C@@H]2C	x	-1	-17	x	x	x	x	x	x	x
CC(C)C(=O)NC(=S)Nc1ccccc1N1CCN(C(=O)c2ccc(Cl)cc2)CC1	2	17	81*	-25	-14	-30	38*	58*	14*	15
Cc1nn(-c2ccccc2)c(C)c1NC(=O)COC(=O)c1ccc(Cl)c(N)c1	22	17	72*	-7	x	-10	30*	50*	12*	12
Clc1ccc(OCc2nnc(SCc3nc4ccccc4[nH]3)n2Cc2ccco2)cc1	17	7	50*	-17	9	-17	45*	54*	14*	15
